# From ChEMBL document CHEMBL1255429, “Efflux pumps are involved in the defense of Gram-negative bacteria against the natural products isobavachalcone and diospyrone” (2010)
# Experiments:
# Type in all cases: functional
# Escherichia coli [1] = assay: Antimicrobial activity against Escherichia coli ATCC 10536 after 18 hrs by rapid INT colorimetric assay; settings: ATCC 10536, 18 h
# Procedure, shortened: (§1)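 Strains precultured overnight on Mueller-Hinton agar. Sample dissolved in DMSO-MHB, twofold serial dilutions in MHB, inoculum 1.5 × 10^6 CFU/ml; final DMSO below 2.5%. Incubated 37°C 18 h, then 0.2 mg/ml INT added, 30 min at 37°C. MIC = lowest concentration preventing yellow-to-pink change (complete growth inhibition). DMSO-only wells as negative control.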
# Escherichia coli [2] = assay: Antimicrobial activity against Escherichia coli ATCC 10536 after 18 hrs by rapid INT colorimetric assay in presence of efflux pump inhibitor phenylalanine arginine beta-naphthylamide; settings: ATCC 10536, 18 h
# Procedure, shortened: (§2)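 Broth microdilution MIC in Mueller-Hinton broth with PAßN at a final 20 μg/ml throughout. Twofold dilutions of sample from DMSO-MHB stock; inoculum 1.5 × 10^6 CFU/ml; 18 h at 37°C, final DMSO <2.5%. Growth read by INT (0.2 mg/ml, 30 min, 37°C). MIC taken as lowest concentration with no pink colour.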
# Escherichia coli [3] = assay: Antimicrobial activity against Escherichia coli ATCC 8739 after 18 hrs by rapid INT colorimetric assay; settings: ATCC 8739, 18 h
# Procedure, shortened: (§3)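 Strains precultured overnight on Mueller-Hinton agar. Samples dissolved in DMSO-MHB, serially diluted twofold in MHB, inoculum 1.5 × 10^6 CFU/ml in MHB added; 37°C, 18 h; final DMSO <2.5%. 0.2 mg/ml INT then added, 30 min at 37°C. MIC = lowest concentration preventing yellow-to-pink reduction, i.e. complete growth inhibition.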
# Escherichia coli [4] = assay: Antimicrobial activity against Escherichia coli ATCC 8739 after 18 hrs by rapid INT colorimetric assay in presence of efflux pump inhibitor phenylalanine arginine; settings: ATCC 8739, 18 h; procedure, shortened: as §2
# Escherichia coli [5] = assay: Antimicrobial activity against Escherichia coli AG100 after 18 hrs by rapid INT colorimetric assay; settings: AG100, 18 h; procedure, shortened: as §3
# Escherichia coli [6] = assay: Antimicrobial activity against Escherichia coli AG100 after 18 hrs by rapid INT colorimetric assay in presence of efflux pump inhibitor phenylalanine arginine; settings: AG100, 18 h
# Escherichia coli [7] = assay: Antimicrobial activity against Escherichia coli AG100A after 18 hrs by rapid INT colorimetric assay; procedure, shortened: as §3
# Escherichia coli [8] = assay: Antimicrobial activity against Escherichia coli AG100A after 18 hrs by rapid INT colorimetric assay in presence of efflux pump inhibitor phenylalanine arginine
# Escherichia coli [9] = assay: Antimicrobial activity against tetracycline-resistant Escherichia coli AG100A after 18 hrs by rapid INT colorimetric assay; procedure, shortened: as §3
# Escherichia coli [10] = assay: Antimicrobial activity against tetracycline-resistant Escherichia coli AG100A after 18 hrs by rapid INT colorimetric assay in presence of efflux pump inhibitor phenylalanine arginine; procedure, shortened: as §2
# Escherichia coli [11] = assay: Antimicrobial activity against tetracycline-resistant Escherichia coli AG102 after 18 hrs by rapid INT colorimetric assay; settings: AG102, 18 h; procedure, shortened: as §3
# Escherichia coli [12] = assay: Antimicrobial activity against tetracycline-resistant Escherichia coli AG102 after 18 hrs by rapid INT colorimetric assay in presence of efflux pump inhibitor phenylalanine arginine; settings: AG102, 18 h; procedure, shortened: as §2
# Klebsiella aerogenes [13] = assay: Antimicrobial activity against Enterobacter aerogenes ATCC 13048 after 18 hrs by rapid INT colorimetric assay; settings: ATCC 13048, 18 h; procedure, shortened: as §1
# Klebsiella aerogenes [14] = assay: Antimicrobial activity against Enterobacter aerogenes ATCC 13048 after 18 hrs by rapid INT colorimetric assay in presence of efflux pump inhibitor phenylalanine arginine; settings: ATCC 13048, 18 h
# Klebsiella aerogenes [15] = assay: Antimicrobial activity against Enterobacter aerogenes EA-CM64 after 18 hrs by rapid INT colorimetric assay; settings: EA-CM64, 18 h; procedure, shortened: as §3
# Klebsiella aerogenes [16] = assay: Antimicrobial activity against Enterobacter aerogenes EA-CM64 after 18 hrs by rapid INT colorimetric assay in presence of efflux pump inhibitor phenylalanine arginine; settings: EA-CM64, 18 h
# Klebsiella aerogenes [17] = assay: Antimicrobial activity against Enterobacter aerogenes EA289 after 18 hrs by rapid INT colorimetric assay; settings: EA289, 18 h; procedure, shortened: as §1
# Klebsiella aerogenes [18] = assay: Antimicrobial activity against Enterobacter aerogenes EA289 after 18 hrs by rapid INT colorimetric assay in presence of efflux pump inhibitor phenylalanine arginine; settings: EA289, 18 h
# Klebsiella aerogenes [19] = assay: Antimicrobial activity against Enterobacter aerogenes EA294 after 18 hrs by rapid INT colorimetric assay; settings: EA294, 18 h; procedure, shortened: as §3
# Klebsiella aerogenes [20] = assay: Antimicrobial activity against Enterobacter aerogenes EA294 after 18 hrs by rapid INT colorimetric assay in presence of efflux pump inhibitor phenylalanine arginine; settings: EA294, 18 h
# Klebsiella aerogenes [21] = assay: Antimicrobial activity against Enterobacter aerogenes EA298 after 18 hrs by rapid INT colorimetric assay; settings: EA298, 18 h; procedure, shortened: as §3
# Klebsiella aerogenes [22] = assay: Antimicrobial activity against Enterobacter aerogenes EA298 after 18 hrs by rapid INT colorimetric assay in presence of efflux pump inhibitor phenylalanine arginine; settings: EA298, 18 h
# Klebsiella aerogenes [23] = assay: Antimicrobial activity against Enterobacter aerogenes EA27 after 18 hrs by rapid INT colorimetric assay; settings: EA27, 18 h; procedure, shortened: as §1
# Klebsiella aerogenes [24] = assay: Antimicrobial activity against Enterobacter aerogenes EA27 after 18 hrs by rapid INT colorimetric assay in presence of efflux pump inhibitor phenylalanine arginine; settings: EA27, 18 h
# Klebsiella aerogenes [25] = assay: Antimicrobial activity against Enterobacter aerogenes EA3 after 18 hrs by rapid INT colorimetric assay; settings: EA3, 18 h; procedure, shortened: as §1
# Klebsiella aerogenes [26] = assay: Antimicrobial activity against Enterobacter aerogenes EA3 after 18 hrs by rapid INT colorimetric assay in presence of efflux pump inhibitor phenylalanine arginine; settings: EA3, 18 h
# Klebsiella aerogenes [27] = assay: Antimicrobial activity against Enterobacter aerogenes EA5 after 18 hrs by rapid INT colorimetric assay; settings: EA5, 18 h; procedure, shortened: as §1
# Klebsiella aerogenes [28] = assay: Antimicrobial activity against Enterobacter aerogenes EA5 after 18 hrs by rapid INT colorimetric assay in presence of efflux pump inhibitor phenylalanine arginine; settings: EA5, 18 h
# Klebsiella pneumoniae [29] = assay: Antimicrobial activity against Klebsiella pneumoniae ATCC 11296 after 18 hrs by rapid INT colorimetric assay; settings: ATCC 11296, 18 h; procedure, shortened: as §3
# Klebsiella pneumoniae [30] = assay: Antimicrobial activity against Klebsiella pneumoniae ATCC 11296 after 18 hrs by rapid INT colorimetric assay in presence of efflux pump inhibitor phenylalanine arginine; settings: ATCC 11296, 18 h
# Klebsiella pneumoniae [31] = assay: Antimicrobial activity against Klebsiella pneumoniae KP55 after 18 hrs by rapid INT colorimetric assay; settings: KP55, 18 h; procedure, shortened: as §1
# Klebsiella pneumoniae [32] = assay: Antimicrobial activity against Klebsiella pneumoniae KP55 after 18 hrs by rapid INT colorimetric assay in presence of efflux pump inhibitor phenylalanine arginine; settings: KP55, 18 h
# Klebsiella pneumoniae [33] = assay: Antimicrobial activity against Klebsiella pneumoniae KP63 after 18 hrs by rapid INT colorimetric assay; settings: KP63, 18 h; procedure, shortened: as §1
# Klebsiella pneumoniae [34] = assay: Antimicrobial activity against Klebsiella pneumoniae KP63 after 18 hrs by rapid INT colorimetric assay in presence of efflux pump inhibitor phenylalanine arginine; settings: KP63, 18 h
# Pseudomonas aeruginosa [35] = assay: Antimicrobial activity against Pseudomonas aeruginosa PAO1 after 18 hrs by rapid INT colorimetric assay; settings: PAO1, 18 h; procedure, shortened: as §3
# Pseudomonas aeruginosa [36] = assay: Antimicrobial activity against Pseudomonas aeruginosa PAO1 after 18 hrs by rapid INT colorimetric assay in presence of efflux pump inhibitor phenylalanine arginine; settings: PAO1, 18 h
# Pseudomonas aeruginosa [37] = assay: Antimicrobial activity against Pseudomonas aeruginosa PA124 after 18 hrs by rapid INT colorimetric assay; settings: PA124, 18 h; procedure, shortened: as §3
# Pseudomonas aeruginosa [38] = assay: Antimicrobial activity against Pseudomonas aeruginosa PA124 after 18 hrs by rapid INT colorimetric assay in presence of efflux pump inhibitor phenylalanine arginine; settings: PA124, 18 h
# Enterobacter cloacae [39] = assay: Antimicrobial activity against Enterobacter cloacae Ec07769 after 18 hrs by rapid INT colorimetric assay; settings: Ec07769, 18 h; procedure, shortened: as §1
# Enterobacter cloacae [40] = assay: Antimicrobial activity against Enterobacter cloacae Ec07769 after 18 hrs by rapid INT colorimetric assay in presence of efflux pump inhibitor phenylalanine arginine; settings: Ec07769, 18 h
# Enterobacter cloacae [41] = assay: Antimicrobial activity against Enterobacter cloacae Ec1194 after 18 hrs by rapid INT colorimetric assay; settings: Ec1194, 18 h; procedure, shortened: as §1
# Enterobacter cloacae [42] = assay: Antimicrobial activity against Enterobacter cloacae Ec1194 after 18 hrs by rapid INT colorimetric assay in presence of efflux pump inhibitor phenylalanine arginine; settings: Ec1194, 18 h; procedure, shortened: as §2
smiles,measurement,setting,value
CC1=C(c2c(C)cc(O)c3c2C(=O)C(c2c(O)c4c(C)cccc4oc2=O)=C(c2c(O)c4c(C)cccc4oc2=O)C3=O)C(=O)c2c(O)cccc2C1=O [DIOSPYRONE],MIC,Escherichia coli [1],32 µg/mL
same,MIC,Escherichia coli [2],2 µg/mL
same,MIC,Escherichia coli [3],128 µg/mL
same,MIC,Escherichia coli [4],4 µg/mL
same,MIC,Escherichia coli [5],64 µg/mL
same,MIC,Escherichia coli [6],1 µg/mL
same,MIC,Escherichia coli [7],4 µg/mL
same,MIC,Escherichia coli [8],0.12 µg/mL
same,MIC,Escherichia coli [9],16 µg/mL
same,MIC,Escherichia coli [10],0.24 µg/mL
same,MIC,Escherichia coli [11],64 µg/mL
same,MIC,Escherichia coli [12],2 µg/mL
same,MIC,Klebsiella aerogenes [13],128 µg/mL
same,MIC,Klebsiella aerogenes [14],32 µg/mL
same,MIC,Klebsiella aerogenes [15],128 µg/mL
same,MIC,Klebsiella aerogenes [16],16 µg/mL
same,MIC,Klebsiella aerogenes [17],128 µg/mL
same,MIC,Klebsiella aerogenes [18],8 µg/mL
same,MIC,Klebsiella aerogenes [19],128 µg/mL
same,MIC,Klebsiella aerogenes [20],8 µg/mL
same,MIC,Klebsiella aerogenes [21],32 µg/mL
same,MIC,Klebsiella aerogenes [22],16 µg/mL
same,MIC,Klebsiella aerogenes [23],128 µg/mL
same,MIC,Klebsiella aerogenes [24],16 µg/mL
same,MIC,Klebsiella aerogenes [25],128 µg/mL
same,MIC,Klebsiella aerogenes [26],64 µg/mL
same,MIC,Klebsiella aerogenes [27],128 µg/mL
same,MIC,Klebsiella aerogenes [28],64 µg/mL
same,MIC,Klebsiella pneumoniae [29],32 µg/mL
same,MIC,Klebsiella pneumoniae [30],2 µg/mL
same,MIC,Klebsiella pneumoniae [31],64 µg/mL
same,MIC,Klebsiella pneumoniae [32],8 µg/mL
same,MIC,Klebsiella pneumoniae [33],32 µg/mL
same,MIC,Klebsiella pneumoniae [34],4 µg/mL
same,MIC,Pseudomonas aeruginosa [35],64 µg/mL
same,MIC,Pseudomonas aeruginosa [36],4 µg/mL
same,MIC,Pseudomonas aeruginosa [37],64 µg/mL
same,MIC,Pseudomonas aeruginosa [38],1 µg/mL
same,MIC,Enterobacter cloacae [39],128 µg/mL
same,MIC,Enterobacter cloacae [40],8 µg/mL
same,MIC,Enterobacter cloacae [41],32 µg/mL
same,MIC,Enterobacter cloacae [42],2 µg/mL
O=C(N[C@H](CO)[C@H](O)c1ccc([N+](=O)[O-])cc1)C(Cl)Cl [CHLORAMPHENICOL],MIC,Escherichia coli [1],1 µg/mL
same,MIC,Escherichia coli [2],0.5 µg/mL
same,MIC,Escherichia coli [3],4 µg/mL
same,MIC,Escherichia coli [4],1 µg/mL
same,MIC,Escherichia coli [5],4 µg/mL
same,MIC,Escherichia coli [6],0.25 µg/mL
same,MIC,Escherichia coli [7],0.5 µg/mL
same,MIC,Escherichia coli [8],0.25 µg/mL
same,MIC,Escherichia coli [9],32 µg/mL
same,MIC,Escherichia coli [10],2 µg/mL
same,MIC,Escherichia coli [11],32 µg/mL
same,MIC,Escherichia coli [12],2 µg/mL
same,MIC,Klebsiella aerogenes [13],4 µg/mL
same,MIC,Klebsiella aerogenes [14],1 µg/mL
same,MIC,Klebsiella aerogenes [15],256 µg/mL
same,MIC,Klebsiella aerogenes [16],8 µg/mL
same,MIC,Klebsiella aerogenes [17],> 256 µg/mL
same,MIC,Klebsiella aerogenes [18],128 µg/mL
same,MIC,Klebsiella aerogenes [19],64 µg/mL
same,MIC,Klebsiella aerogenes [20],16 µg/mL
same,MIC,Klebsiella aerogenes [21],64 µg/mL
same,MIC,Klebsiella aerogenes [22],16 µg/mL
same,MIC,Klebsiella aerogenes [23],> 256 µg/mL
same,MIC,Klebsiella aerogenes [24],128 µg/mL
same,MIC,Klebsiella aerogenes [25],> 256 µg/mL
same,MIC,Klebsiella aerogenes [26],128 µg/mL
same,MIC,Klebsiella aerogenes [27],> 256 µg/mL
same,MIC,Klebsiella aerogenes [28],32 µg/mL
same,MIC,Klebsiella pneumoniae [29],2 µg/mL
same,MIC,Klebsiella pneumoniae [30],2 µg/mL
same,MIC,Klebsiella pneumoniae [31],32 µg/mL
same,MIC,Klebsiella pneumoniae [32],4 µg/mL
same,MIC,Klebsiella pneumoniae [33],> 256 µg/mL
same,MIC,Klebsiella pneumoniae [34],128 µg/mL
same,MIC,Pseudomonas aeruginosa [35],128 µg/mL
same,MIC,Pseudomonas aeruginosa [36],8 µg/mL
same,MIC,Pseudomonas aeruginosa [37],256 µg/mL
same,MIC,Pseudomonas aeruginosa [38],8 µg/mL
same,MIC,Enterobacter cloacae [39],> 256 µg/mL
same,MIC,Enterobacter cloacae [40],256 µg/mL
same,MIC,Enterobacter cloacae [41],2 µg/mL
same,MIC,Enterobacter cloacae [42],1 µg/mL
